From ChEMBL document CHEMBL1134318, “Design, synthesis, and biological characterization of bivalent 1-methyl-1,2,5,6-tetrahydropyridyl-1,2,5-thiadiazole derivatives as selective muscarinic agonists” (J Med Chem, 2001) come the findings set out here.

The target in data set [1] is T1, Muscarinic acetylcholine receptor M1 (Homo sapiens) (UniProt P11229).
T1 sequence (whole entry): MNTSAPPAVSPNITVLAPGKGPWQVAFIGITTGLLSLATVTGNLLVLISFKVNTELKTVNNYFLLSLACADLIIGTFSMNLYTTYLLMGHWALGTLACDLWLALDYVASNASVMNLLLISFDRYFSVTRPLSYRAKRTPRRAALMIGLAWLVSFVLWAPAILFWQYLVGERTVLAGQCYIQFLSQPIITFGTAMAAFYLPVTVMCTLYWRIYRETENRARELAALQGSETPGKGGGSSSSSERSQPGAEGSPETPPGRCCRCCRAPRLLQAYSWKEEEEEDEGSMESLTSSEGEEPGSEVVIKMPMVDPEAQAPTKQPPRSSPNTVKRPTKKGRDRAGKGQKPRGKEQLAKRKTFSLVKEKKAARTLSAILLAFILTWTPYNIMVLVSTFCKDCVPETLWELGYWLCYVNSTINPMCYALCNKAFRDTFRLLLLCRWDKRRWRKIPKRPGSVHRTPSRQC
The note with it: at 100 µM.

For data set [2], the target named is T1, Muscarinic acetylcholine receptor M1 (Homo sapiens). Put plainly: Agonist activity at M1 receptor coupled to phosphoinositide metabolism at 100 uM expressed as percent stimulation above basal levels relative to carbachol response. The format is functional. In short, it runs like this:
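Stably transfected A9 L cells (and/or NIH 3T3) expressing human M1 receptor; agonist-stimulated accumulation of [3H]-inositol phosphates measured at 100 µM test ligand. […] Mean (SEM) of two to five assays per compound.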

Data set [3] deals with T2, Muscarinic acetylcholine receptor M1 (Homo sapiens, UniProt P11229).
T2 sequence (P11229 whole entry): T1 sequence (whole entry)
Put plainly: (§1) Binding affinity towards M1 muscarinic receptor expressed in A9 L cells by displacing [3H](R)-QNB radioligand. Format: cell-based, L929. In short, it runs like this: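 Competition binding on A9 L cell membrane homogenates (human M1) with 0.1 nM [3H]-(R)-QNB and 14 test-ligand concentrations, 0.01 nM to 3 mM. Buffer 25 mM sodium phosphate pH 7.4 with 5 mM MgCl2, 2 h at room temperature.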

The nature of data set [4]: Maximum release of beta-hexosaminidase was determined as a measure of degranulation. The format is functional. Also noted: reference not given here. Summed up: (§2)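 RBL-2H3 mast cell subclone stably transfected with human M4 receptor (>1 × 10^5 receptors/cell). Agonist action read as degranulation, i.e. hexosaminidase released into the supernatant, following earlier M1 methods. Dose-response data fit to a one-site stimulation model for Smax and EC50.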

Data set [5] has as its target T3, Muscarinic acetylcholine receptor M5 (Homo sapiens) (UniProt P08912).
T3 sequence (whole entry): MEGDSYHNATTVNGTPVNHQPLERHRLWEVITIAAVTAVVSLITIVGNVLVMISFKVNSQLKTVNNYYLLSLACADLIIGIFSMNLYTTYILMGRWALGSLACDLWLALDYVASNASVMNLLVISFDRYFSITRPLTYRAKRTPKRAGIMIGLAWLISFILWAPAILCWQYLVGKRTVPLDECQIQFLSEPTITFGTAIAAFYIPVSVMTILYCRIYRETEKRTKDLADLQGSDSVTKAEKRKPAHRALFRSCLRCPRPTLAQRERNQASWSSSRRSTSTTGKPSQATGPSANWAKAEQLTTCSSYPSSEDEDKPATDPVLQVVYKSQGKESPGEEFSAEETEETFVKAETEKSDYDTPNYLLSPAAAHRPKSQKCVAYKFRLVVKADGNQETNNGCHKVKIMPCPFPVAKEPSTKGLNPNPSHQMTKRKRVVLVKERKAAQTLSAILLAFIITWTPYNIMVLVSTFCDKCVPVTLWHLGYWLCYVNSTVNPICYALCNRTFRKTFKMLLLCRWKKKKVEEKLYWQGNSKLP
Put plainly: Maximal level of stimulation as a percentage above basal levels. The format is functional.

The target in data set [6] is T2, Muscarinic acetylcholine receptor M1. The data set is described as §1.
For data set [7] the target is unchanged. Put plainly: Agonistic activity against M1 muscarinic receptor expressed in A9 L cells. The format is functional, cell-based, A9L.
Data set [8] is described as follows: Solubility in Kreb-Heinsleit buffer. Format: physicochemical.
Data set [9] in a line: Solubility in deionized water. The format is physicochemical. The note with it: read-out: S.
Data set [10] deals with T4, Muscarinic acetylcholine receptor M4 (Homo sapiens, UniProt P08173).
T4 sequence (P08173 whole entry): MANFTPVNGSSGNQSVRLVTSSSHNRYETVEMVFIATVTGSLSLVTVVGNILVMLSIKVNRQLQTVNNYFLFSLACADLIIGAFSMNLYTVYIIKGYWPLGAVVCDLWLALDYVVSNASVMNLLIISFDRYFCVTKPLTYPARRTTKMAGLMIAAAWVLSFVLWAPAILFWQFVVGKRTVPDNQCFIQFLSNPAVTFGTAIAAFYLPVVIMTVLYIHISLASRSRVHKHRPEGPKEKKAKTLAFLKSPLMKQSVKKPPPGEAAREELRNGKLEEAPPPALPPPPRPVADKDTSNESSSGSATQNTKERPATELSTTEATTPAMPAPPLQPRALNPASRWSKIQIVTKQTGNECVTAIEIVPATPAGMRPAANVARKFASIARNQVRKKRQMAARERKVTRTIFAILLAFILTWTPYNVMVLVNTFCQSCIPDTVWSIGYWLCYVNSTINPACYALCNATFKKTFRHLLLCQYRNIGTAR
Put plainly: Agonist activity against M4 muscarinic receptor expressed in RBL-2H3 Mast cells. The format is functional, cell-based. In short, it runs like this: as §2

The target in data set [11] is T4, Muscarinic acetylcholine receptor M4. Put plainly: Agonist activity against human M4 muscarinic receptor expressed in RBL-2H3 Mast cells. The format is functional, cell-based. Summed up:
as §2

For data set [12], the target named is T2, Muscarinic acetylcholine receptor M1. Put plainly: Agonistic activity against M1 muscarinic receptor expressed in NIH 3T3 cells. The format is functional, cell-based, NIH3T3.

In general, Ki refers to the equilibrium dissociation constant of an inhibitor or competing ligand from its target. In general, EC50 refers to the concentration that produces a half-maximal response.

In brackets after ≈: the same amount, converted by molar mass.

For the molecule `CN1CCC=C(c2nsnc2OCCCOc2nsnc2C2=CCCN(C)C2)C1`, the PI metabolism in [1] came to 21%.
`CN1CCC=C(c2nsnc2OCCOCCOc2nsnc2C2=CCCN(C)C2)C1`: the Stimulation in data set [2] is less than 10%. The affinity in data set [3], expressed as Ki, was 0.0049 µM.
In the case of `C[N+](C)(C)CCOC(N)=O`, in [4], the Max release was found to be 87%. The Smax in data set [5] amounted to 110%.
On to `CN1CCC=C(c2nsnc2SCCCCCCCSc2nsnc2C2=CCCN(C)C2)C1`, for which, in data set [6], the affinity, expressed as Ki, was 0.0076 µM. This molecule also showed an EC50 in [7] of 0.18 µM.
The like results for `CN1CCC=C(c2nsnc2SCCCCCCSc2nsnc2C2=CCCN(C)C2)C1` were, in that order, 0.00087 µM and 0.59 µM.
Consider `CN1CCC=C(c2nsnc2OCCCCCCCCCCOc2nsnc2C2=CCCN(C)C2)C1`, for which the solubility in [8] is 0.004 mg/mL (≈ 0.00751 mM); in [9], 25 mg/mL (≈ 46.9 mM). Also, the Max release in data set [4] amounted to 24%. This molecule had an EC50 in [10] of 1.1 µM. For the same molecule, in data set [1], the PI metabolism stood at 76%.
`CC(=O)OCC[N+](C)(C)C`: the Smax in data set [5] turned out to be 99%.
On to `CCCCCCOc1nsnc1C1=CCCN(C)C1`, for which the PI metabolism in [1] came to 47%.
`CN1CCC=C(c2nsnc2OCCCCCCCCOc2nsnc2C2=CCCN(C)C2)C1`: in [4], the Max release turned out to be 1%. Moreover, in data set [10], the EC50 is greater than 100 µM. For the same molecule, the PI metabolism in [1] came out at 8.2%.
In [4], `CN1CCC=C(c2nsnc2SCCCCCCCCCCCCSc2nsnc2C2=CCCN(C)C2)C1` returned a Max release of 54%. The EC50 in data set [10] was 0.001 µM; in data set [7], 13 µM. In [6], this molecule registered a Ki of 0.00069 µM.
Consider `CN1CCC=C(c2nsnc2OCCOc2nsnc2C2=CCCN(C)C2)C1`, for which the Stimulation in [2] was 50%. This molecule showed a Max release in [4] of 39%. For the same molecule, in data set [11], the response was half-maximal at 3.9 µM (EC50).
In [4], `CN1CCC=C(c2nsnc2OCCCCCCCOc2nsnc2C2=CCCN(C)C2)C1` gave a Max release of 4%. The EC50 in data set [10] is greater than 100 µM. Further, the PI metabolism in data set [1] was -3%.
`CN1CCC=C(c2nsnc2OCCCCCCCCCOc2nsnc2C2=CCCN(C)C2)C1` returned a Max release in data set [4] of 61%. In data set [10], this molecule had an EC50 of 20 µM. In addition, affinity in data set [6] was put at a Ki of 0.00084 µM. In addition, in data set [1], the PI metabolism worked out at 27%.
Consider `CN1CCC=C(c2nsnc2OCCOCCOCCOCCOCCOc2nsnc2C2=CCCN(C)C2)C1`, for which, in [6], affinity was put at a Ki of 0.0015 µM. For the same molecule, the PI metabolism in data set [1] is less than 10%.
In [6], `CN1CCC=C(c2nsnc2SCCCCCSc2nsnc2C2=CCCN(C)C2)C1` displayed a Ki of 0.014 µM. In data set [7], this molecule displayed an EC50 of 0.079 µM.
Turning to `CN1CCC=C(c2nsnc2OCCCCCCCCCCCCOc2nsnc2C2=CCCN(C)C2)C1`, the solubility amounted to 0.0017 mg/mL (≈ 0.00303 mM) in data set [8] and 20 mg/mL (≈ 35.7 mM) in [9]. Besides, in data set [4], the Max release amounted to 57%. Moreover, the response in data set [10] was half-maximal at 0.0014 µM (EC50). For the same molecule, the Ki in [6] is 0.0016 µM. In data set [1], the PI metabolism turned out to be 84%.
Molecule `CN1CCC=C(c2nsnc2SCCCCCCCCSc2nsnc2C2=CCCN(C)C2)C1` yielded a Ki in data set [6] of 0.005 µM. The EC50 in data set [7] is 0.92 µM.
As for `CN1CCC=C(c2nsnc2SCCCSc2nsnc2C2=CCCN(C)C2)C1`, in data set [6], the affinity, expressed as Ki, was 0.0012 µM. In [7], this molecule had an EC50 of 0.35 µM.
The like results for `CN1CCC=C(c2nsnc2SCCSc2nsnc2C2=CCCN(C)C2)C1` were, in that order, 0.02 µM and 0.44 µM.
Molecule `CN1CCC=C(c2nsnc2OCCCCCCOc2nsnc2C2=CCCN(C)C2)C1` showed a Max release in data set [4] of 3%. In data set [10], the EC50 was greater than 100 µM. Further, the PI metabolism in data set [1] worked out at 18%.
In [6], `CN1CCC=C(c2nsnc2SCCCCSc2nsnc2C2=CCCN(C)C2)C1` returned a Ki of 0.00093 µM. Further, the EC50 in data set [7] was determined as 0.57 µM.
Regarding `CN1CCC=C(c2nsnc2OCCOCCOCCOc2nsnc2C2=CCCN(C)C2)C1`, in data set [1], the PI metabolism is less than 10%.
In data set [6], `CN1CCC=C(c2nsnc2OCCOCCOCCOCCOCCOCCOc2nsnc2C2=CCCN(C)C2)C1` came in with a Ki of 0.0019 µM. For the same molecule, the PI metabolism in [1] is less than 10%.
As to `CN1CCC=C(c2nsnc2OCCCCOc2nsnc2C2=CCCN(C)C2)C1`, the PI metabolism in data set [1] was determined as 21%.
Consider `CN1CCC=C(c2nsnc2SCCCCCCCCCCSc2nsnc2C2=CCCN(C)C2)C1`, for which the Max release in [4] came out at 61%. For the same molecule, the EC50 in data set [10] was 0.0006 µM; in [7] it was 2.1 µM. Besides, in data set [6], the Ki turned out to be 0.00032 µM.
For `CN1CCC=C(c2nsnc2SCCCCCCCCCSc2nsnc2C2=CCCN(C)C2)C1`, affinity in [6] was put at a Ki of 0.017 µM. A half-maximal response in data set [7] (EC50) required 0.12 µM.
With `CN1CCC=C(c2nsnc2OCCOCCOCCOCCOc2nsnc2C2=CCCN(C)C2)C1`, the values for the EC50 in data set [12] and in data set [10] were 0.29 µM and 0.0052 µM, respectively. The solubility was 0.02 mg/mL (≈ 0.0362 mM) in data set [8] and greater than 1000 mg/mL in data set [9]. The molecule further displayed a Max release in data set [4] of 43%. Moreover, the Smax in data set [5] was -3.7%. The PI metabolism in [1] worked out at 56%.
For `CN1CCC=C(c2nsnc2OCCCCCOc2nsnc2C2=CCCN(C)C2)C1`, the PI metabolism in data set [1] is -1%.
The molecule `CN1CCC=C(c2nsnc2SCCCCCCCCCCCSc2nsnc2C2=CCCN(C)C2)C1` had a Max release in data set [4] of 29%. In addition, the values for the EC50 in [10] and in data set [7] were 0.0047 µM and 1.5 µM, respectively. In data set [6], this molecule yielded a Ki of 0.00057 µM.
